In ChEMBL document CHEMBL5029188:

Experiments:
SARS-CoV-2 = experiment: Antiviral activity against SARS CoV-2 infected in African green monkey Vero cells assessed as inhibition of viral replication incubated for 48 to 72 hrs by plaque reduction assay; format: functional, organism-based; conditions: Severe acute respiratory syndrome coronavirus 2, Vero
[1] = Inhibition of SARS CoV-2 3C like protease using FAM-SAVLQ/SG-QLX520 as substrate pretreated for 1 hr followed by substrate addition and measured after 1 hr by FRET assay; parameters: species or system Severe acute respiratory syndrome coronavirus 2
Method in brief: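 SARS-CoV-2 3CLpro was expressed from pET-28a(+). It was preincubated with serial compound dilutions at 37°C for 1 h in 20 mM HEPES pH 8, 200 mM NaCl, 0.4 mM EDTA, 60% glycerol and 6 mM DTT. IC50 came from a variable-slope fit, averaging at least two determinations.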

[2] = Inhibition of MERS CoV 3C like protease using FAM-SAVLQ/SG-QLX520 as substrate pretreated for 30 mins followed by substrate addition and measured after 1 hr by FRET assay; parameters: species or system Middle East respiratory syndrome-related coronavirus
[3] = Inhibition of SARS CoV-2 3C like protease expressed in HEK293T cells transfected with pGlo-VRLQS incubated for 6 hrs by firefly/renilla luciferase reporter assay; format: cell-based; conditions: Severe acute respiratory syndrome coronavirus 2, HEK-293T
Method in brief: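 HEK293T cells, one day old, were co-transfected with pR-SARS-CoV-2 3CLpro (3CLpro gene in a PRRSV replicon, between ORF1b and 2a) and pGlo-VRLQS (caged firefly luciferase with a VRLQS cleavage site, plus Renilla control). C145A-mutant and mock transfections served as negative controls. Next morning, serial compound dilutions were added for 6 h at 37 C. Read-out was the firefly/Renilla ratio, and EC50 came from a variable-slope fit.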

HEK-293T = experiment: Cytotoxicity against HEK293T cells assessed as reduction in cell viability measured after 72 hrs by CytoTox 96 nonradioactive cytotoxicity assay; format: cell-based; conditions: human
Method in brief: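 HEK293T cells were exposed to compound at 1 to 100 μM for 72 h. Cytotoxicity was read with a CytoTox 96 nonradioactive kit, and CC50 was fitted with a variable-slope curve.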

Row | SMILES | EC50 (SARS-CoV-2) | IC50 [1] | IC50 [2] | EC50 [3] | CC50 (HEK-293T)
1 | CC(C)C[C@H](NC(=O)OCc1ccccc1)C(=O)N[C@@H](C[C@@H]1CCNC1=O)C(O)S(=O)(=O)O (some centres not stated) | 0.23 µM |  |  |  | 
2 | CC(C)C[C@H](NC(=O)OCc1cccc(F)c1)C(=O)N[C@H](C=O)C[C@@H]1CCNC1=O |  | 0.35 µM | 0.07 µM | 5.28 µM | > 100 µM
3 | [2H]C([2H])(OC(=O)N[C@@H](CC(C)C)C(=O)N[C@H](C=O)C[C@@H]1CCNC1=O)c1c(F)c(F)c(F)c(F)c1F |  | 0.47 µM |  |  | 
4 | CCCC[C@H]1CC[C@H](OC(=O)N[C@@H](CC(C)C)C(=O)N[C@H](C=O)C[C@@H]2CCNC2=O)CC1 |  | 0.17 µM | 0.12 µM | 4.84 µM | 55 µM
5 | CCCCC(OC(=O)N[C@@H](CC(C)C)C(=O)N[C@H](C=O)C[C@@H]1CCNC1=O)C1CCC(F)(F)CC1 (some centres not stated) |  | 0.19 µM |  |  | 
6 | [2H]C([2H])(OC(=O)N[C@@H](CC(C)C)C(=O)N[C@@H](C[C@@H]1CCNC1=O)C(O)S(=O)(=O)[O-])c1c(F)c(F)c(F)c(F)c1F.[Na+] (some centres not stated) |  | 0.6 µM |  |  | 
7 | CC(C)C[C@H](NC(=O)OC1CCC(C)(C)CC1)C(=O)N[C@H](C=O)C[C@@H]1CCNC1=O |  | 0.25 µM | 0.12 µM | 3.48 µM | > 100 µM
8 | CC(C)C[C@H](NC(=O)OC[C@H]1CC[C@H](C(F)(F)F)CC1)C(=O)N[C@H](C=O)C[C@@H]1CCNC1=O |  | 0.25 µM |  |  | 
9 | CC(C)C[C@H](NC(=O)OCc1ccc(F)cc1)C(=O)N[C@H](C=O)C[C@@H]1CCNC1=O |  | 0.39 µM |  |  | 
10 | CC(C)C[C@H](NC(=O)O[C@H]1CC[C@H](c2ccccc2)CC1)C(=O)N[C@@H](C[C@@H]1CCNC1=O)C(O)S(=O)(=O)O (some centres not stated) |  | 0.23 µM |  |  | 
11 | CC(C)C[C@H](NC(=O)OC(C)(C)C1CCC(F)(F)CC1)C(=O)N[C@@H](C[C@@H]1CCNC1=O)C(O)S(=O)(=O)O (some centres not stated) |  | 1.25 µM |  |  | 
12 | CC(C)C[C@H](NC(=O)OC(C)C1CCC(F)(F)CC1)C(=O)N[C@@H](C[C@@H]1CCNC1=O)C(O)S(=O)(=O)O (some centres not stated) |  | 0.26 µM |  |  | 
13 | CC(C)C[C@H](NC(=O)OC1CCC(C)(C)CC1)C(=O)N[C@@H](C[C@@H]1CCNC1=O)C(O)S(=O)(=O)O (some centres not stated) |  | 0.24 µM | 0.12 µM | 1.67 µM | > 100 µM
14 | CC(C)C[C@H](NC(=O)OCc1c(F)c(F)c(F)c(F)c1F)C(=O)N[C@H](C=O)C[C@@H]1CCNC1=O |  |  | 0.05 µM | 3.27 µM | > 100 µM
15 | CCCC(OC(=O)N[C@@H](CC(C)C)C(=O)N[C@@H](C[C@@H]1CCNC1=O)C(O)S(=O)(=O)O)c1ccccc1 (some centres not stated) |  | 0.21 µM | 0.13 µM | 3.72 µM | > 100 µM
16 | CCCC(OC(=O)N[C@@H](CC(C)C)C(=O)N[C@H](C=O)C[C@@H]1CCNC1=O)c1ccccc1 (some centres not stated) |  | 0.33 µM | 0.08 µM | 2.39 µM | > 100 µM
17 | CC(C)C[C@H](NC(=O)OCc1ccccc1F)C(=O)N[C@@H](C[C@@H]1CCNC1=O)C(O)S(=O)(=O)O (some centres not stated) |  | 0.38 µM |  |  | 
18 | CC(C)C[C@H](NC(=O)OC(Cc1ccccc1)C1CCC(F)(F)CC1)C(=O)N[C@@H](C[C@@H]1CCNC1=O)C(O)S(=O)(=O)O (some centres not stated) |  | 0.29 µM | 0.14 µM | 3.5 µM | > 100 µM
19 | CC(C)C[C@H](NC(=O)O[C@H]1CC[C@H](C(C)C)CC1)C(=O)N[C@@H](C[C@@H]1CCNC1=O)C(O)S(=O)(=O)O (some centres not stated) |  | 0.24 µM |  |  | 
20 | [2H]C([2H])(OC(=O)N[C@@H](CC(C)C)C(=O)N[C@@H](C[C@@H]1CCNC1=O)C(O)S(=O)(=O)[O-])[C@H]1CC[C@H](CCC)CC1.[Na+] (some centres not stated) |  | 0.33 µM |  |  | 
21 | CC(C)C[C@H](NC(=O)OC(Cc1ccccc1)c1ccccc1)C(=O)N[C@H](C=O)C[C@@H]1CCNC1=O (some centres not stated) |  | 0.5 µM |  |  | 
22 | [2H]C([2H])(OC(=O)N[C@@H](CC(C)C)C(=O)N[C@H](C=O)C[C@@H]1CCNC1=O)[C@H]1CC[C@H](CCC)CC1 |  | 0.33 µM |  |  | 
23 | CC(C)C[C@H](NC(=O)OC[C@H]1CC[C@@H](C(F)(F)F)CC1)C(=O)N[C@@H](C[C@@H]1CCNC1=O)C(O)S(=O)(=O)O (some centres not stated) |  | 0.2 µM |  |  | 
24 | CC(C)C[C@H](NC(=O)OCc1ccc(F)cc1)C(=O)N[C@@H](C[C@@H]1CCNC1=O)C(O)S(=O)(=O)O (some centres not stated) |  | 0.4 µM |  |  | 

Row | SMILES | EC50 (SARS-CoV-2) | IC50 [1] | IC50 [2] | EC50 [3] | CC50 (HEK-293T)
25 | CC(C)C[C@H](NC(=O)OCC1CCC(F)(F)CC1)C(=O)N[C@H](C=O)C[C@@H]1CCNC1=O |  |  | 0.08 µM |  | 
27 | CC(C)C[C@H](NC(=O)O[C@H]1CC[C@H](C(C)C)CC1)C(=O)N[C@H](C=O)C[C@@H]1CCNC1=O |  | 0.24 µM |  |  | 
28 | CC(C)C[C@H](NC(=O)OCc1ccccc1F)C(=O)N[C@H](C=O)C[C@@H]1CCNC1=O |  | 0.34 µM |  |  | 
29 | [2H]C([2H])(OC(=O)N[C@@H](CC(C)C)C(=O)N[C@@H](C[C@@H]1CCNC1=O)C(O)S(=O)(=O)[O-])C1CCC(F)(F)CC1.[Na+] (some centres not stated) |  | 0.21 µM |  |  | 
30 | CC(C)C[C@H](NC(=O)O[C@H]1CC[C@H](c2ccccc2)CC1)C(=O)N[C@H](C=O)C[C@@H]1CCNC1=O |  | 0.22 µM |  |  | 
31 | CC(C)C[C@H](NC(=O)OCC1CCC(F)(F)CC1)C(=O)N[C@@H](C[C@@H]1CCNC1=O)C(O)S(=O)(=O)O (some centres not stated) |  |  | 0.1 µM |  | 
32 | CCC[C@H]1CC[C@H](COC(=O)N[C@@H](CC(C)C)C(=O)N[C@@H](C[C@@H]2CCNC2=O)C(O)S(=O)(=O)O)CC1 (some centres not stated) |  | 0.2 µM | 0.11 µM | 4.43 µM | 44 µM
33 | CC(C)C[C@H](NC(=O)OC[C@H]1CC[C@H](C(F)(F)F)CC1)C(=O)N[C@@H](C[C@@H]1CCNC1=O)C(O)S(=O)(=O)O (some centres not stated) |  | 0.19 µM |  |  | 
34 | CC(C)C[C@H](NC(=O)OC(c1ccccc1)C1CCC(F)(F)CC1)C(=O)N[C@H](C=O)C[C@@H]1CCNC1=O (some centres not stated) |  | 0.13 µM | 0.04 µM | 1.03 µM | > 100 µM
35 | CCCCC(OC(=O)N[C@@H](CC(C)C)C(=O)N[C@@H](C[C@@H]1CCNC1=O)C(O)S(=O)(=O)O)C1CCC(F)(F)CC1 (some centres not stated) |  | 0.27 µM |  |  | 
36 | CCC[C@H]1CC[C@H](OC(=O)N[C@@H](CC(C)C)C(=O)N[C@@H](C[C@@H]2CCNC2=O)C(O)S(=O)(=O)O)CC1 (some centres not stated) |  | 0.19 µM |  |  | 
37 | [2H]C([2H])(OC(=O)N[C@@H](CC(C)C)C(=O)N[C@@H](C[C@@H]1CCNC1=O)C(O)S(=O)(=O)[O-])c1ccc(F)cc1.[Na+] (some centres not stated) |  | 0.32 µM |  |  | 
38 | CC(C)C[C@H](NC(=O)OC[C@H]1CC[C@@H](C(F)(F)F)CC1)C(=O)N[C@H](C=O)C[C@@H]1CCNC1=O |  | 0.23 µM |  |  | 
39 | CC(C)C[C@H](NC(=O)OC(C)(C)C1CCC(F)(F)CC1)C(=O)N[C@H](C=O)C[C@@H]1CCNC1=O |  | 1.2 µM |  |  | 
40 | [2H]C([2H])(OC(=O)N[C@@H](CC(C)C)C(=O)N[C@H](C=O)C[C@@H]1CCNC1=O)c1ccc(F)cc1 |  | 0.39 µM |  |  | 
41 | CC(C)C[C@H](NC(=O)OCc1cccc(F)c1)C(=O)N[C@@H](C[C@@H]1CCNC1=O)C(O)S(=O)(=O)O (some centres not stated) |  | 0.36 µM | 0.07 µM | 3.4 µM | > 100 µM
42 | CC(C)C[C@H](NC(=O)OC(Cc1ccccc1)C1CCC(F)(F)CC1)C(=O)N[C@H](C=O)C[C@@H]1CCNC1=O (some centres not stated) |  | 0.31 µM | 0.1 µM | 2.95 µM | > 100 µM
43 | CC(C)C[C@H](NC(=O)OC(Cc1ccccc1)c1ccccc1)C(=O)N[C@@H](C[C@@H]1CCNC1=O)C(O)S(=O)(=O)O (some centres not stated) |  | 0.31 µM |  |  | 
44 | CC(C)C[C@H](NC(=O)OCc1c(F)c(F)c(F)c(F)c1F)C(=O)N[C@@H](C[C@@H]1CCNC1=O)C(O)S(=O)(=O)O (some centres not stated) |  |  | 0.08 µM | 4.84 µM | > 100 µM
45 | CCCC[C@H]1CC[C@H](OC(=O)N[C@@H](CC(C)C)C(=O)N[C@@H](C[C@@H]2CCNC2=O)C(O)S(=O)(=O)O)CC1 (some centres not stated) | 0.85 µM |  | 0.15 µM | 4.23 µM | 58 µM
46 | CC(C)C[C@H](NC(=O)OC(C)C1CCC(F)(F)CC1)C(=O)N[C@H](C=O)C[C@@H]1CCNC1=O (some centres not stated) |  | 0.26 µM |  |  | 
47 | CCC[C@H]1CC[C@H](OC(=O)N[C@@H](CC(C)C)C(=O)N[C@H](C=O)C[C@@H]2CCNC2=O)CC1 |  | 0.25 µM |  |  | 
